# CD11b adhes enh: CD11b/CD18-fibrinogen binding enhancement; K562 CD11b/CD18 adhesion to fibrinogen, ATPlite luminescence; activation, % at 10 µM; 93,000 tested, 0.07% active;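 active means 10 µM primary screen giving 50% or more activity, confirmed by 40% or more on retest at that dose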
# RORA act: activates the human nuclear receptor RORA. 65,000 tested, 1.5% active. P35398. activation, % at 10 µM. CHO-K1 Gal4-RORA LBD luciferase reporter, luminescence; percent increase over mock-subtracted basal signal;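 active means activation above the mean of all tested compounds plus 3 SD, cut at about 49% in these data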
# Mac1 fbg inh: CD11b/CD18-fibrinogen binding inhibition; P05107+P11215; K562 CD11b/CD18 adhesion to fibrinogen, ATPlite luminescence; Mn2+ added to activate the integrin; inhibition, % at 10 µM; 93,000 tested, 0.54% active; AID 1497;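 active means primary inhibition of 50% or more at 10 µM, then 40% or more on retest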
# SF1 activator: activates the human nuclear receptor SF-1. Q13285. CHO-K1 Gal4-SF-1 LBD luciferase reporter; % increase over DMSO SF-1-specific signal. activation, % at 10 µM. 65,000 tested, 1.9% active. AID 522;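 active means activation above the mean activation of all tested compounds plus 3 SD, cut at about 50% in these data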
# Target sequence (Q13285 whole entry, looked up, the tested form may be a part): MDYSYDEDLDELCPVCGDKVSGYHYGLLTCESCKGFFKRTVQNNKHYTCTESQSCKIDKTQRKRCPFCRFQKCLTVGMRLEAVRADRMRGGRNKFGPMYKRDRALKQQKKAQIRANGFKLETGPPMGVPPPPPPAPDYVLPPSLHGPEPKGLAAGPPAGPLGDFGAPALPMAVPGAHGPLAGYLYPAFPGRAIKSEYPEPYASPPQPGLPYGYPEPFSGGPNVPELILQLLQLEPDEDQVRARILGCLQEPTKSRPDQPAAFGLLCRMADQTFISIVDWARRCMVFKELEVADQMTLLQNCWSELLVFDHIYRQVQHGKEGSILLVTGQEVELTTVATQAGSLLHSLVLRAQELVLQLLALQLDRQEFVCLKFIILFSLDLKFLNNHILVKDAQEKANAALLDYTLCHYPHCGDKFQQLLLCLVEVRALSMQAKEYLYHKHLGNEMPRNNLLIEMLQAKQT
#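 Material: Gal4–SF-1 LBD one-hybrid luciferase reporter in CHO-K1 cells | Amount: 4,000 cells per well | Compound dosing: 10 µM single point, 1% DMSO | Schedule: 20 h compound treatment, 37 °C | Measured by: SteadyLite luciferase luminescence | Evaluation: Percent activation versus DMSO | Control set: DMSO-treated SF-1-transfected cells as negative, DMSO-treated mock-transfected cells lacking SF-1 as background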
# MT1-MMP txn act: activates MT1-MMP transcription; HT1080 MT1-MMP promoter luciferase reporter, luminescence, overnight; active compounds read high; AID 750; 86,000 tested, 0.16% active; activation factor at 10 µM;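 active means activation factor of at least 2 for MT1-MMP transcription at 10 µM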
# Calb biofilm kill: kills Candida albicans biofilms. C. albicans biofilm + clotrimazole, Alamar Blue. inhibition, % at 6 µM. 85,000 tested, 0.14% active. AID 834;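 active means inhibition above 20%; inactive means inhibition below 20%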;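 further: preformed 24 hr biofilms exposed to compound for 48 hr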
# Numbers stand for hits; . = inactive; / = no result shown. In the library only some 2.2% were active in any assay of this set; here they are far more common.
SMILES,CD11b adhes enh,RORA act,Mac1 fbg inh,SF1 activator,MT1-MMP txn act,Calb biofilm kill
COC(=O)c1ccc(C(NC(=O)OCc2ccccc2)/C(=C/[C@@H](C)C(=O)N(C)Cc2ccccc2)C(F)(F)F)cc1 (stereo not given in full),/,/,/,/,.,/
COc1ccccc1-c1cc(C(=O)NCc2cccs2)no1,.,.,.,.,.,.
Oc1ccc(N=C/C=C/c2cccc(Br)c2)cc1-c1nc2ccccc2s1,.,/,.,/,/,/
CC1CCCCN1C(=O)c1cc(-c2ccc(Cl)c(Cl)c2)on1 (stereo not given),.,62,.,.,.,.
O=C(Nc1sc2c(c1C(=O)O)CCCCC2)c1ccco1,.,62,.,57,.,.
Nc1ccc2oc(CCc3ccccc3)nc2c1,.,144,.,79,.,.
Nc1nc(CN2CCCCCC2)nc(Nc2ccccc2)n1,.,/,.,/,.,.
Cc1cccc(-n2ncc3c(NCc4cccnc4)ncnc32)c1,/,73,/,56,.,.
COC(=O)c1ccc(C(NC(=O)OCc2ccccc2)/C(C)=C/[C@@H](C)C(=O)NC2CCCCC2)cc1 (stereo not given in full),/,/,/,/,.,/
Cc1sc2nc(CSc3cccc(C(F)(F)F)c3)[nH]c(=O)c2c1C,.,/,.,/,/,/
Cc1cccc(-n2ncc3c(NCCCO)ncnc32)c1,.,83,.,67,.,.
Oc1ccc(Cl)cc1CNc1ccc(Br)cn1,.,.,.,88.8,.,.
COc1cccc(C(c2c(NC(=O)c3ccccc3)sc(C)c2C)N2CCN(C)CC2)c1 (stereo not given),.,/,.,/,/,/
CNC(=O)C1CC(=O)N(CCCc2ccccc2)C(=Nc2ccccc2)S1 (stereo not given),.,/,.,/,.,.
Cc1ccc(-n2ncc3c2ncn2c(C)nnc32)cc1C,/,60,/,.,.,.
COc1ccccc1-c1cc(C(=O)NC(C)C)no1,/,.,/,68.8,.,.
COCC(=O)Nc1cccc(Br)c1,.,.,.,.,.,.
Cc1ccc(C)c2c1[nH]c1ccc([N+](=O)[O-])cc12,.,/,.,/,.,.
CCOC(=O)c1ccc(N2Cc3ccccc3C2)cc1O,68,.,.,.,.,.
COCCCNC(=O)c1c(N)n(/N=C/c2ccccn2)c2nc3ccccc3nc12,/,.,/,.,.,.
CCOC(=O)C1=C(CC)Nc2ccccc2N=C1NC(=O)Nc1ccc(Cl)c(Cl)c1,.,/,90,/,/,/
COc1cc2ncnc(NCc3ccccc3)c2cc1OC,.,/,.,/,/,/
Cc1cc(NC(=O)NC(=O)c2cccc(OC(F)(F)C(F)F)c2)n[nH]1,.,52,.,81,.,.
CCOC(=O)Nc1ccc2c(c1)Nc1ccccc1S2,.,52.9,.,.,.,.
COc1ccc(NC(=O)c2sc(SC)nc2N)cc1,.,62,.,61,.,.
SMILES,CD11b adhes enh,RORA act,Mac1 fbg inh,SF1 activator,MT1-MMP txn act,Calb biofilm kill
Cc1cccc(C)c1N1C(=O)c2ccccc2C1=O,.,.,.,.,.,40
COCCNC(=O)c1cc(-c2ccccc2OC)on1,.,51.6,.,70.7,.,.
CCCCNc1ncnc2c1cnn2-c1ccc(C)cc1C,.,.,.,.,.,.
O=C1CCCN1CC(O)CS(=O)(=O)c1ccc(Cl)cc1 (stereo not given),.,/,.,/,/,/
Cc1cc(Cl)c(S(=O)(=O)N2CCN(c3ccc(F)cc3)CC2)cc1OCC(=O)NC1CCCCC1,.,/,94,/,.,.
COc1ccc(-c2noc(CSc3ccccc3)n2)cc1OC,.,.,.,68.2,.,.
O=C(Nc1cccc2ccccc12)c1cnccn1,.,.,.,63,.,.
CCOC(=O)c1sc(NC(=O)c2cc(-c3ccccc3C)nc3ccccc23)c(C#N)c1C,.,/,92.7,/,/,/
CCOCCCNC(=O)C(NC(=O)c1cnccn1)c1ccc(C)cc1 (stereo not given),.,/,.,/,.,.
O=C(NCC#CC(CCc1ccccc1)OCc1ccccc1)c1ccccc1 (stereo not given),/,/,/,/,.,/
CC(C)c1ccc2oc(-c3cc(N)ccc3O)nc2c1,.,.,.,.,.,.
COc1cccc(-c2cc(C(=O)N3C(C)CCCC3C)no2)c1 (stereo not given),.,67,.,.,/,.
Cc1ccc(-n2ncc3c(NCc4ccccc4)ncnc32)cc1,.,61,.,62,.,.
COc1ccc(-n2c(C)nc3c(cnn3-c3ccc(C)c(C)c3)c2=O)cc1,.,65,.,.,.,.
COC(=O)c1ccc(C(NC(=O)OCc2ccccc2)/C(F)=C/[C@@H](C)C(=O)NCCN2CCOCC2)cc1 (stereo not given in full),/,/,/,/,.,/
CCOc1ccccc1C(=O)N[C@H](C(=O)OCc1cc([N+](=O)[O-])cc2c1OCOC2)C(C)C,.,/,.,/,/,/
Cc1ccc(CCP(=O)(O)CN2CCCCC2)cn1,/,.,/,.,.,/

# High-throughput results as filed in PubChem.
